Measurements gathered from unrelated publications.

O=C(Nc1nccs1)C(c1cc(F)ccc1O)N1Cc2ccc(-c3ccc(N4CCNCC4)cc3)cc2C1=O (centres unmarked) — bioavailability (mouse, plasma; oral, 20 mg/kg): 3%
COc1ncccc1-c1cnn2ccc(N3CCN(C(=O)OC(C)C)CC3)nc12 — bioavailability (mouse, plasma; oral, 10 mg/kg): ~100%
O=C(NC1CCCCC1)Oc1ccc2ccccc2c1 — half-life (metabolic stability; male Wistar rat, liver S9; 1 µM, pH 7.4): 5 min
Cc1cc(C)nc(Nc2ncc(C(=O)NCCc3c(C)[nH]c4ccccc34)cn2)c1 — half-life (metabolic stability; rat, liver microsomes; 1 µM): 3.8 min
CCN(CC)CCCC[C@H](NC(=O)[C@H](CC(C)C)NC(=O)[C@H](C)NC(=O)[C@H](Cc1ccccc1)NC(=O)c1ccc(C(C)(C)C)cc1)C(=O)N[C@@H](CO)C(=O)OC — bioavailability (male Swiss mouse, plasma; intraperitoneal, 10 mg/kg): 25%
CSc1sc(C)cc1-c1nsc(=O)o1 — half-life (chemical stability; culture medium): 110 min
NS(=O)(=O)c1ccc(Cc2c(-c3cccc(-c4ccccc4)c3)nn(-c3nc(C(=O)O)cs3)c2C2CC2)cc1 — bioavailability (male CD-1 mouse, plasma; oral, 50 mg/kg): ~50%
O=C(NC1CCCCC1)Oc1ccc(-c2ccccc2)cc1 — half-life (metabolic stability; male Wistar rat, liver S9; 1 µM, pH 7.4): 19 min
Cc1cc(-c2nsc(=O)o2)c(S(C)(=O)=O)s1 — half-life (chemical stability; culture medium): 13.5 min
CCC[C@@](N)(CO)CCc1ccc(OCCCCCC(C)C)cc1 — AUC(0-t) (mouse, plasma; intravenous, 5 mg/kg): 0.714 µM·h
C[C@]12CC[C@H](n3ccnc3)CC1=CC[C@@H]1[C@@H]2CC[C@]2(C)C(n3cnc4ccccc43)=CC[C@@H]12.Cl — AUC(0-t) (male CD-1 mouse, plasma; intravenous, 1 mg/kg): 2040 ng·h/mL
